The values that follow come from ChEMBL document CHEMBL1799960, “Diadenosine 5',5''-(boranated)polyphosphonate analogues as selective nucleotide pyrophosphatase/phosphodiesterase inhibitors” (J Med Chem, 2010).

Some results are limits rather than exact numbers.

What all share (assay type): cell-based
The target of assay [1] is T1, Ectonucleotide pyrophosphatase/phosphodiesterase family member 1 (Homo sapiens) (UniProt P22413).
T1 sequence (whole entry): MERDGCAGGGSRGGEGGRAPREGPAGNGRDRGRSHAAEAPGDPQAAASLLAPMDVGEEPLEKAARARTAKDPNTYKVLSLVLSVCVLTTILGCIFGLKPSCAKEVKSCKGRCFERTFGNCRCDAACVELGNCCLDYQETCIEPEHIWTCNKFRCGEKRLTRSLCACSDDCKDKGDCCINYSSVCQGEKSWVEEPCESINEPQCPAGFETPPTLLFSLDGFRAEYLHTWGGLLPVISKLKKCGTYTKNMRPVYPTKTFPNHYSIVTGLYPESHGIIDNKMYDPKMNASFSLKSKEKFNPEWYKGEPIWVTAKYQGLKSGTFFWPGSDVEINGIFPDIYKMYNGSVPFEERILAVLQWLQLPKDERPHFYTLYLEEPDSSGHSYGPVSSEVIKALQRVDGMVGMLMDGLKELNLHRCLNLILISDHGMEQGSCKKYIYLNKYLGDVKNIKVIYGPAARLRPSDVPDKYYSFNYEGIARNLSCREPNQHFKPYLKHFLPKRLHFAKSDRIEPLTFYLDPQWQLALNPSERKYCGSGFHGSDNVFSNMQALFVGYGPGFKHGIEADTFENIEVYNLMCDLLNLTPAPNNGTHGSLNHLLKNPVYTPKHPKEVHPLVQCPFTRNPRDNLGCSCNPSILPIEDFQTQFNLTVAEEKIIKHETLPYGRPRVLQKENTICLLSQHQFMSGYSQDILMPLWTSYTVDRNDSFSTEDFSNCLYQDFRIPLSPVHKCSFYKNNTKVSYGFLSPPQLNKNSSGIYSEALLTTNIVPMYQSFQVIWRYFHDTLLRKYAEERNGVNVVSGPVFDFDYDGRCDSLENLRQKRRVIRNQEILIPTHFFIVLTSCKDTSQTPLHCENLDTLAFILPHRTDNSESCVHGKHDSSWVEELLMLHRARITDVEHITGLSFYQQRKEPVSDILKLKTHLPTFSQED
In words: Inhibition of human NPP1 expressed in COS7 cells assessed as production of p-nitrophenol using pnp-TMP as the substrate at 100 uM after 15 mins […]. To be noted: COS-7. Summed up: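 Human NPP1, NPP2 (membrane lysate or conditioned medium for the secreted form) or NPP3 from transfected COS-7 cells, preincubated 3 min at 37 °C in 50 mM Tris pH 8.5 buffer with CaCl2, NaCl and KCl. Substrate and inhibitor both at 100 μM final. pnp-TMP: p-nitrophenol read at 405 nm at 15 min. ATP or Ap5A: stopped at 30 min with perchloric acid, then HPLC. Results as % residual activity versus control; three to six experiments in triplicate.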

The target of assay [2] is T1, Ectonucleotide pyrophosphatase/phosphodiesterase family member 1 (Homo sapiens). In words: Inhibition of human NPP1 expressed in COS7 cells assessed as amount of inorganic phosphate released using ATP as the substrate at 100 uM after 15 mins by malachite green reagent method. Particulars: COS-7.
The target of assay [3] is T2, Ectonucleoside triphosphate diphosphohydrolase 2 (Homo sapiens) (UniProt Q9Y5L3).
T2 sequence (whole entry): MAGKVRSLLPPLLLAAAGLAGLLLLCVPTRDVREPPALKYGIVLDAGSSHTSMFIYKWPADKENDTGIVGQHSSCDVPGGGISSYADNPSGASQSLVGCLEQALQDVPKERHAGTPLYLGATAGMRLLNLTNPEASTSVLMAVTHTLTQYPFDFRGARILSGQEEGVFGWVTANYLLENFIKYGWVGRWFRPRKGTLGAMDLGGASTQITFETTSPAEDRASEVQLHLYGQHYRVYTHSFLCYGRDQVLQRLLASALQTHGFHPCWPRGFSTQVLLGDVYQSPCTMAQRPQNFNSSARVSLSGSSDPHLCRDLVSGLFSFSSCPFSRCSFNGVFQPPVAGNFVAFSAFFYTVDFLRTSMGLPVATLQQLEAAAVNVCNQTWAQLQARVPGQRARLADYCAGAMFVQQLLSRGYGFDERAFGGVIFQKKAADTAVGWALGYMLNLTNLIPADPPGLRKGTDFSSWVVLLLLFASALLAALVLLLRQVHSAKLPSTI
In words: Inhibition of human NTPDase2 expressed in COS7 cells assessed as amount of inorganic phosphate released using ATP as the substrate at 100 uM after 15 mins by malachite green reagent method. Particulars: COS-7. Summed up: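 Protein extracts of transfected COS-7 cells (ecto-5'-nucleotidase: 100 μM AMP substrate; NTPDases: 100 μM ATP) were preincubated 3 min at 37 °C in Tris-Ringer pH 7.3 with inhibitor at 100 μM final. After 15 min, malachite green stop; Pi read at 630 nm. Activity given as % of substrate-only control. Mean ± SD of three experiments in triplicate.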

In assay [4] the target is T3, Ectonucleotide pyrophosphatase/phosphodiesterase family member 3 (Homo sapiens) (UniProt O14638).
T3 sequence (whole entry): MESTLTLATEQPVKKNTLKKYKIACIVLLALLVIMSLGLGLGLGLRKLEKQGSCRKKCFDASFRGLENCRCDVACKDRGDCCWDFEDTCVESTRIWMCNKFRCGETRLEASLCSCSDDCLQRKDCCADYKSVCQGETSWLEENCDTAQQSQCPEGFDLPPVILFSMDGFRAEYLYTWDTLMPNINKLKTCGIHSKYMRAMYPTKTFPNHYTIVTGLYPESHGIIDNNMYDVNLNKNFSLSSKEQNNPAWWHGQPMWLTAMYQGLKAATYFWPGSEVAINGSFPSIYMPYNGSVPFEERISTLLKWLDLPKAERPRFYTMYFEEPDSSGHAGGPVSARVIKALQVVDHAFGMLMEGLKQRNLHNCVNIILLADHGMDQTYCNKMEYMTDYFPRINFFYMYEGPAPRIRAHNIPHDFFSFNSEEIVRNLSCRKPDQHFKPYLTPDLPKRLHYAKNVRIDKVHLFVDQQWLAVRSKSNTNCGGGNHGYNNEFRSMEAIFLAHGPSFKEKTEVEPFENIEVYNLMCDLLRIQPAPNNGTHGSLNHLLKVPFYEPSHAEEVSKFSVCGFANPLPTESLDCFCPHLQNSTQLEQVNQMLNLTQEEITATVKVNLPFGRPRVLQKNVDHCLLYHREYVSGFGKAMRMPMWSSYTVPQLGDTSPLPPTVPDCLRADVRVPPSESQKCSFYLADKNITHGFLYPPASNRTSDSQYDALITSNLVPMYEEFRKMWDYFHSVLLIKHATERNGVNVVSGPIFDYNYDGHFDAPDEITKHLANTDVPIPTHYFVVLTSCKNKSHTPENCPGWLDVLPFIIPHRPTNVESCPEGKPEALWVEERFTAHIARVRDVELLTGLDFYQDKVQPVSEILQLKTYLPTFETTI
In words: Inhibition of human NPP3 expressed in COS7 cells assessed as production of p-nitrophenol using Ap5A as the substrate at 100 uM after 30 mins […]. To be noted: COS-7.

In assay [5] the target is T1, Ectonucleotide pyrophosphatase/phosphodiesterase family member 1 (Homo sapiens). In words: Inhibition of human NPP1 in human HT29 cells assessed as production of p-nitrophenol using pnp-TMP as the substrate […]. To be noted: HT-29.

Usually inhibition stands for the relative decrease from the control value, in per cent. `Nc1ncnc2c1ncn2[C@H]1C[C@H](O)[C@@H](COP(=O)(O)CP(=O)(O)OP(=O)(O)CP(=O)(O)OC[C@H]2O[C@@H](n3cnc4c(N)ncnc43)C[C@@H]2O)O1`: the inhibition in assay [1] is greater than 90%; in assay [2], greater than 90%; in assay [3], 10%; in assay [4] it was 10%; in assay [5] it was 80%.
For the molecule `BP(=O)(OP(=O)(O)CP(=O)(O)OC[C@H]1O[C@@H](n2cnc3c(N)ncnc32)[C@H](O)[C@@H]1O)OP(=O)(O)CP(=O)(O)OC[C@H]1O[C@@H](n2cnc3c(N)ncnc32)[C@H](O)[C@@H]1O`, the inhibition is greater than 90% in assay [1]; greater than 90% in assay [2]; 10% in assay [3]; 10% in assay [4]; 90% in assay [5].
As for `Nc1ncnc2c1ncn2[C@@H]1O[C@H](COP(=O)(O)CP(=O)(O)OP(=O)(O)CP(=O)(O)OC[C@H]2O[C@@H](n3cnc4c(N)ncnc43)[C@H](O)[C@@H]2O)[C@@H](O)[C@H]1O`, the inhibition in assay [1] is greater than 90%; in assay [2], 70%; in assay [3] it was 10%; in assay [4], 10%; in assay [5], 80%.
For `BP(=O)(OP(=O)(O)CP(=O)(O)OC[C@H]1O[C@@H](n2cnc3c(N)ncnc32)C[C@@H]1O)OP(=O)(O)CP(=O)(O)OC[C@H]1O[C@@H](n2cnc3c(N)ncnc32)C[C@@H]1O`, the inhibition is greater than 90% in assay [1]; 70% in assay [2]; 10% in assay [3]; 10% in assay [4]; 90% in assay [5].
